The subject of data set [1] is N2a. The data set is described as follows: Antiamyloidogenic activity in mouse N2A cells transfected with human APP Swedish mutant assessed as increase of amyloid beta (1 to 40) level at 100 uM after 24 hrs by ELISA. It is filed as functional, cell-based.
The test system of data set [2] is N2a. The data set is described as follows: Antiamyloidogenic activity in mouse N2A cells assessed as reduction of amyloid beta (1 to 42)/(1 to 40) ratio at 1 uM treated 24 hrs before amyloid beta (1 to 42)/(1 to 40) challenge measured after 8 hrs by MALDI/TOF analysis. Type of data set: functional, cell-based. Put shortly:
(§1)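 Wild-type N2a cells in DMEM with 0.2 % FBS, drug-treated after PBS wash; conditioned media collected (18 h per methods, 24 h per text), NaN₃ added, centrifuged, then mixed with Aβ1–40 + Aβ1–42 and incubated 8 h at 37 °C. Cell-free media served as control. Aβ measured by 4G8/6E10 immunoprecipitation and MALDI-TOF, normalized to Aβ1–43 spike and to media control; mean and s.d.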

The test system of data set [3] is RAW264.7. The data set is described as follows: Antiinflammatory activity against mouse RAW264.7 cells assessed as LPS-induced nitrate production at 100 uM treated 30 mins before LPS challenge measured after 24 hrs by Griess reagent method relative to control.
Data set [4] has as its system N2a. The data set is described as follows: Antiamyloidogenic activity in mouse N2A cells assessed as degradation of amyloid beta (1 to 42) level at 1 uM treated 24 hrs before amyloid beta (1 to 42) challenge measured after 8 hrs by MALDI/TOF analysis. Type of data set: functional, cell-based. Put shortly:
as §1

Data set [5] in a line: Cytotoxicity against mouse RAW264.7 cells assessed as cell viability at 100 uM after 24 hrs by MTT assay relative to control. Type of data set: cell-based. To be noted: read-out: Activity. Put shortly: (§2)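 RAW 264.7 cells given 0.5 mg/ml MTT in medium for 4 h, washed with PBS; formazan dissolved in DMSO, shaken 30 min, absorbance read at 570 nm against a 630 nm reference. Viability expressed relative to DMSO control.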

For data set [6], the system named is N2a. The data set is described as follows: Antiamyloidogenic activity in mouse N2A cells assessed as degradation of amyloid beta (1 to 40) level at 1 uM treated 24 hrs before amyloid beta (1 to 40) challenge measured after 8 hrs by MALDI/TOF analysis. It is filed as functional, cell-based. Put shortly:
as §1

In data set [7] the test system is N2a. The data set is described as follows: Antiamyloidogenic activity in mouse N2A cells transfected with human APP Swedish mutant assessed as increase of amyloid beta (1 to 42)/(1 to 40) ratio at 100 uM after 24 hrs by ELISA. It is filed as functional, cell-based.
For data set [8], the system named is N2a. The data set is described as follows: Antiamyloidogenic activity in mouse N2A cells transfected with human APP Swedish mutant assessed as increase of amyloid beta (1 to 42) level at 100 uM after 24 hrs by ELISA. Type of data set: functional, cell-based.
The subject of data set [9] is RAW264.7. Kind of data set: Antiinflammatory activity against mouse RAW264.7 cells assessed as LPS-induced nitrate production at 10 uM treated 30 mins before LPS challenge measured after 24 hrs by Griess reagent method relative to control.
Data set [10] relates to N2a. Kind of data set: Antiamyloidogenic activity in mouse N2A cells transfected with human APP Swedish mutant assessed as amyloid beta (1 to 42) level at 100 uM after 24 hrs by ELISA relative to control.
A short description of data set [11]: Cytotoxicity against mouse RAW264.7 cells assessed as cell viability at 10 uM after 24 hrs by MTT assay relative to control. Type of data set: cell-based. As to conditions: read-out: Activity. Put shortly: as §2
In data set [12] the test system is N2a. The data set is described as follows: Antiamyloidogenic activity in mouse N2A cells transfected with human APP Swedish mutant assessed as amyloid beta (1 to 42) level at 1 uM after 24 hrs by ELISA relative to control.
Data set [13] is described as follows: Ratio of drug level in brain to plasma in C57BL/6 mouse at 10 mg/kg, ip after 30 mins. To be noted: read-out: BPR. Type of data set: ADME, organism-based. The arrangement: dose 10 mg/kg, route intraperitoneal. Put shortly:
(§3)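 Male C57BL/6 mice (25 g) dosed i.p. with 10 mg/kg in DMSO/H₂O 1:1, sacrificed at 30 or 120 min. Brain extracted by methanol homogenization and plasma by acetonitrile, then C18 LC-MS/MS with MRM m/z 361→200 in positive mode. Quantified against a 4–500 ng/mL standard curve; N=4, mean and s.e.m.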

Data set [14] in a line: Ratio of drug level in brain to plasma in C57BL/6 mouse at 10 mg/kg, ip after 120 mins. Type of data set: ADME, organism-based. As to conditions: read-out: BPR. The arrangement: dose 10 mg/kg, route intraperitoneal. Put shortly: as §3
The subject of data set [15] is N2a. Kind of data set: Antiamyloidogenic activity in mouse N2A cells assessed as degradation of amyloid beta (1 to 40) level at 10 uM treated 24 hrs before amyloid beta (1 to 40) challenge measured after 8 hrs by MALDI/TOF analysis. It is filed as functional, cell-based. Summed up:
as §1

Data set [16] concerns N2a. The data set is described as follows: Antiamyloidogenic activity in mouse N2A cells assessed as degradation of amyloid beta (1 to 42) level at 10 uM treated 24 hrs before amyloid beta (1 to 42) challenge measured after 8 hrs by MALDI/TOF analysis. It is filed as functional, cell-based. Put shortly: as §1
Data set [17] has as its system N2a. The data set is described as follows: Antiamyloidogenic activity in mouse N2A cells assessed as reduction of amyloid beta (1 to 42)/(1 to 40) ratio at 10 uM treated 24 hrs before amyloid beta (1 to 42)/(1 to 40) challenge measured after 8 hrs by MALDI/TOF analysis. Type of data set: functional, cell-based. Summed up: as §1
Data set [18] has as its system N2a. The data set is described as follows: Antiamyloidogenic activity in mouse N2A cells transfected with human APP Swedish mutant assessed as increase of amyloid beta (1 to 40) level at 200 uM after 24 hrs by ELISA. It is filed as functional, cell-based.
Data set [19] relates to N2a. The data set is described as follows: Antiamyloidogenic activity in mouse N2A cells transfected with human APP Swedish mutant assessed as increase of amyloid beta (1 to 42) level at 200 uM after 24 hrs by ELISA. Type of data set: functional, cell-based.
The test system of data set [20] is N2a. Kind of data set: Antiamyloidogenic activity in mouse N2A cells transfected with human APP Swedish mutant assessed as effect on amyloid beta (1 to 37) level at 200 uM after 24 hrs by ELISA. Type of data set: functional, cell-based.
For data set [21], the system named is N2a. Kind of data set: Antiamyloidogenic activity in mouse N2A cells transfected with human APP Swedish mutant assessed as increase of amyloid beta (1 to 42)/(1 to 40) ratio at 200 uM after 24 hrs by ELISA. Type of data set: functional, cell-based.
Data set [22] deals with N2a. The data set is described as follows: Antiamyloidogenic activity in mouse N2A cells transfected with human APP Swedish mutant assessed as effect on amyloid beta (1 to 38) level at 200 uM after 24 hrs by ELISA. It is filed as functional, cell-based.
The test system of data set [23] is N2a. The data set is described as follows: Antiamyloidogenic activity in mouse N2A cells transfected with human APP Swedish mutant assessed as increase of amyloid beta (1 to 42) level at 200 uM after 24 hrs by ELISA relative to control. It is filed as functional.
The subject of data set [24] is N2a. The data set is described as follows: Antiamyloidogenic activity in mouse N2A cells assessed as degradation of amyloid beta (1 to 42) level at 100 uM treated 24 hrs before amyloid beta (1 to 42) challenge measured after 8 hrs by MALDI/TOF analysis. It is filed as functional, cell-based. Put shortly:
(§4)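 Wild-type N2a cells were plated at 100 × 10⁴ cells/well, PBS-washed, and drug-treated in DMEM with 0.2 % FBS. Conditioned medium was collected after 24 h per the legend (18 h per the methods), given NaN₃, spun at 10,000 g, added to an Aβ1–40 + Aβ1–42 mixture, and incubated 8 h at 37 °C. Samples were then given protease inhibitors, spiked with Aβ1–43, and analysed by 4G8/6E10 IP-MALDI-TOF. Values were normalised to cell-free media control; mean and s.d.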

The subject of data set [25] is N2a. Kind of data set: Antiamyloidogenic activity in mouse N2A cells assessed as reduction of amyloid beta (1 to 42)/(1 to 40) ratio at 100 uM treated 24 hrs before amyloid beta (1 to 42)/(1 to 40) challenge measured after 8 hrs by MALDI/TOF analysis. Type of data set: functional, cell-based. Put shortly: as §4
The subject of data set [26] is N2a. The data set is described as follows: Antiamyloidogenic activity in mouse N2A cells transfected with human APP Swedish mutant assessed as increase of amyloid beta (1 to 37) level at 100 uM after 24 hrs by ELISA. It is filed as functional, cell-based.
For data set [27], the system named is N2a. The data set is described as follows: Antiamyloidogenic activity in mouse N2A cells assessed as degradation of amyloid beta (1 to 40) level at 100 uM treated 24 hrs before amyloid beta (1 to 40) challenge measured after 8 hrs by MALDI/TOF analysis. It is filed as functional, cell-based. Summed up:
as §4

Data set [28] relates to N2a. The data set is described as follows: Antiamyloidogenic activity in mouse N2A cells transfected with human APP Swedish mutant assessed as reduction of amyloid beta (1 to 42) level at 100 uM after 24 hrs by ELISA. Type of data set: functional, cell-based.

The source made the active and inactive calls. The rule behind the calls is not given here.

With `CC(C(=O)OCCCCO[N+](=O)[O-])c1ccc(-c2ccccc2)c(F)c1` (configuration not stated), the result in data set [1], in data set [2], in [4], in data set [6], in [7] and in [8] was Active. Further, the level, % of control at 100 µM in data set [3] stood at 49.8%. The viability at 24 h, 100 µM in data set [5] is 108%.
Consider `COc1ccc2c(c1)c(CC(=O)O)c(C)n2C(=O)c1ccc(Cl)cc1` [INDOMETHACIN], for which the level, % of control at 100 µM was 39.8% in data set [3] and 76.7% in data set [10]. Besides, the level, % of control at 10 µM in data set [9] was determined as 70.9%. In addition, the viability at 24 h, 100 µM in [5] amounted to 92%. In data set [11], the viability at 24 h, 10 µM came to 98.7%. For the same compound, in data set [12], the level, % of control at 1 µM turned out to be 108%.
On to `CC(C(=O)NCCCCO[N+](=O)[O-])c1ccc(-c2ccccc2)c(F)c1` (configuration not stated), for which, in [13], the Kp at 0.5 h turned out to be 37. In addition, the Kp at 2 h in [14] is 13.
Consider `CSc1ccc(/C=C2/C=C(CC(=O)O)c3cc(F)ccc32)cc1`, for which the result in data set [15], in data set [16] and in [17] was Active. Moreover, the level, % of control at 10 µM in [9] stood at 47.5%. For the same compound, the viability at 24 h, 10 µM in data set [11] stood at 100%. The level, % of control at 1 µM in data set [12] came to 80.8%.
Take `CC(C)OC(=O)C(C)(C)Oc1ccc(C(=O)c2ccc(Cl)cc2)cc1` [FENOFIBRATE]: the outcome in [18], in [19], in [20], in data set [21] and in [22] was Active. Further, in data set [23], the “fold change (FC)” value is 3.
As for `CC(C(=O)O)c1ccc(-c2ccccc2)c(F)c1` (configuration not stated) [FLURBIPROFEN], the level, % of control at 100 µM in [3] was determined as 69.1%. In addition, the result in [24], in data set [25], in [26] and in [27] was Active. Also, in data set [9], the level, % of control at 10 µM was 80.7%. For the same compound, in data set [5], the viability at 24 h, 100 µM was 10.9%. Further, the level, % of control at 1 µM in data set [12] is 86.6%. The inhibition entry in data set [28] was “Active”.
